A selection: hits, their analogues and other compounds. The true share with any hit is near 2.4%.
MIN6 prolif – induces beta-cell replication in MIN6 cells | actives 0.29% (n = 330,000) | proliferation, % at 10 µM | MIN6 cells proliferation, ATPlite luminescence, 48 h; cells starved in 0.2% serum; 100% = growth in 10% serum;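 active means compounds whose signal lies at least 3.5 SD above the mean of all wells on their plate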;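 further: 0% = DMSO-treated cells in low-serum medium and 100% = 10% serum control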
m5-HT2A agonist – activates the mouse 5-HT2A serotonin receptor; P35363; CHO-K1 mHTR2A beta-arrestin complementation, luminescence; percent of 30 µM serotonin response; activation, % at 7.6 µM; actives 0.66% (n = 360,000); AID 624169;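 active means activation above a run cutoff, the mean activation of all tested compounds plus 3 SD, cut at about 14% in these data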;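 further: 0% = plate median of compound wells and 100% = 30 µM serotonin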
Calb FLC – C. albicans growth modulation with fluconazole; C. albicans CaCi-2 + fluconazole, Alamar Blue growth, 48 h; growth inhibition, % (no concentration beside the values); actives 0.57% (n = 300,000); AID 1979;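 active means growth inhibition above about 58% in most replicates, limit read from the data, passing the limit was not always enough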;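 further: all wells also contain fluconazole at 8 µg/ml as a sub-toxic cotreatment; 0% = median of DMSO wells and 100% = median of geldanamycin control wells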
SR-BI uptake up – activators of SR-BI mediated HDL lipid uptake | CHO ldlA[mSR-BI] cells, DiI-HDL uptake fluorescence, 3 h; 100 = double the neutral-control signal | activation, % at 12.5 µM | actives 0.096% (n = 320,000) | AID 504775;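 active means mean replicate activation of at least 60% and every replicate at or above 60%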;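 further: 0% = median plate neutral-control signal and 100% = twice that signal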
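System: LDL receptor-deficient CHO ldlA cells overexpressing murine SR-BI | Timing: 3 h uptake period with compound, 37 °C | Medium: HEPES-buffered (25 mM, pH 7.4) F12 plus 0.5% BSA | Dosing: Single-point compound dose | Signal: Bottom-read fluorescence, 550/595 nm | Read-out: Retained DiI signal reflecting DiI-HDL uptake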
SR-BI HDL uptake – blocks mouse SR-BI lipid uptake from DiI-HDL | ldlA[mSR-BI] CHO cells, DiI-HDL uptake fluorescence, 3 h | inhibition, % at 12.5 µM | actives 0.96% (n = 320,000) | AID 488896;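 active means mean replicate inhibition of at least 70% and a set share of replicates each scoring 70 or more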;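 further: 0% = median of neutral control wells and 100% = median of positive control wells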
Target sequence (Q61009 whole entry, looked up): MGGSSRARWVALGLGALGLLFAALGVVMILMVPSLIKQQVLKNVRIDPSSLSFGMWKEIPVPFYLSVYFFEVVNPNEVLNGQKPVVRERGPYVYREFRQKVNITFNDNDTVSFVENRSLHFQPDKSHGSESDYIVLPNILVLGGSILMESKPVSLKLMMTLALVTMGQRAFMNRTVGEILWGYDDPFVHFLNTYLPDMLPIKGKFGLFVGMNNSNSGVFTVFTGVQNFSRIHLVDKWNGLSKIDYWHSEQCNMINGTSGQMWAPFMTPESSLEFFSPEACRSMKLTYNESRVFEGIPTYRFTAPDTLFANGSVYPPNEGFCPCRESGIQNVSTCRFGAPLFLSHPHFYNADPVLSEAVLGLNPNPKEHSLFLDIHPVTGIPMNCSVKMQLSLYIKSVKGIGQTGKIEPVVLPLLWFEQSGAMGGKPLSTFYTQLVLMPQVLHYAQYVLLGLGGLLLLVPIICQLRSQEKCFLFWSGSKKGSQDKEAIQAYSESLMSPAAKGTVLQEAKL
Ins promoter up – MIN6 insulin promoter up-regulation; MIN6 insulin promoter-GFP reporter, high-content imaging; stronger effect = higher value; z-score at 5 µM; actives 0.3% (n = 190,000); AID 1625;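 active means z-score above 3 at 5 µM with at least 500 cells counted in the well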
MOR ag counter – OPRM1 agonism in mouse HTR2A counterscreen. shares compounds with m5-HT2A agonist. U2OS OPRM1 beta-arrestin PathHunter, luminescence; DMSO 0%, DAMGO 9.3 µM 100%. activation, % at 9.3 µM. actives 5.3% (n = 2,300). AID 624380;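 active means mean activation above the mean of DMSO-only wells plus 3 SD, cut at about 0.5% in these data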
m5-HT2A ag conf – confirmation of mouse HTR2A serotonin receptor agonists; shares compounds with m5-HT2A agonist; CHO-K1 PathHunter beta-arrestin recruitment, luminescence; DMSO 0%, 30 µM serotonin 100%; activation, % at 7.6 µM; actives 19% (n = 2,300);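 active means mean activation across triplicates above the hit threshold derived in the original primary screen, cut at about 15% in these data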
An asterisk follows results filed as active.

What do the screens show for `Cc1cccc(NC(=O)Nc2cccc(C#N)c2)n1`?
MIN6 prolif: 3; m5-HT2A agonist: 2; Calb FLC: 4; Ins promoter up: -0.44

Results for O=C(Nc1ncccc1O)c1ccc(S(=O)(=O)Nc2ccccc2)cc1 ?
MIN6 prolif: -6; m5-HT2A agonist: -4; Calb FLC: -23; SR-BI uptake up: 12; SR-BI HDL uptake: -12

What do the screens show for `C#CCn1c(-c2cccs2)nc2ccccc21`?
MIN6 prolif: -1; m5-HT2A agonist: 22*; Calb FLC: 33; SR-BI uptake up: -4; SR-BI HDL uptake: 4; Ins promoter up: 0.37; MOR ag counter: -1; m5-HT2A ag conf: -2

What do the screens show for `O=C(CCc1ccccc1)NNC(=O)c1ccncc1`?
MIN6 prolif: -1; m5-HT2A agonist: 5; SR-BI uptake up: -12; SR-BI HDL uptake: 12

Results for CC(=O)Nc1c2c3c(cccc3n(C)c1=O)C(=O)c1ccccc1-2 ?
MIN6 prolif: -4; m5-HT2A agonist: 2; Calb FLC: -10; SR-BI uptake up: -4; SR-BI HDL uptake: 4

What do the screens show for `CCCn1c(N)c(C(=O)CSc2nnc(-c3cccs3)n2C2CC2)c(=O)[nH]c1=O`?
MIN6 prolif: -3; m5-HT2A agonist: 28*; SR-BI uptake up: -5; SR-BI HDL uptake: 5; MOR ag counter: -1; m5-HT2A ag conf: 47*

Results for CSc1cccc(-c2nnc(NC(=O)c3cccc(N4C(=O)CCC4=O)c3)o2)c1 ?
MIN6 prolif: -4; m5-HT2A agonist: -3; Calb FLC: 4; SR-BI uptake up: 20; SR-BI HDL uptake: -20

Results for CC(C)(C)N=C1SCC(C)(/C=N/O)S1 (stereo not given) ?
MIN6 prolif: -2; m5-HT2A agonist: 17*; Calb FLC: -7; SR-BI uptake up: 8; SR-BI HDL uptake: -8; Ins promoter up: -0.08; MOR ag counter: -1; m5-HT2A ag conf: -2

What do the screens show for `O=C(NCc1ccccc1CN1CCCC1)c1ccc(S(=O)(=O)Nc2ccccc2)cc1`?
m5-HT2A agonist: -2

What do the screens show for `Cc1ccccc1-c1cc2nc(NCc3ccccc3F)n(C)c(=O)c2s1`?
m5-HT2A agonist: -3

How did CCS(=O)(=O)C1=NN2C(=N)/C(=C\c3ccc(OC(=O)c4ccco4)c(Br)c3)C(=O)N=C2S1 do in these assays?
MIN6 prolif: -4; Calb FLC: 17

What do the screens show for `CCN(CC)C(=O)Cn1cc(C(=O)C(=O)NCCCN2CCOCC2)c2ccccc21`?
MIN6 prolif: -5; m5-HT2A agonist: -1; Calb FLC: -1; SR-BI HDL uptake: -21

Results for COc1ccc2c(c1)CCCC21NC(=O)N(CC(=O)c2cc(F)ccc2F)C1=O (stereo not given) ?
MIN6 prolif: 1; m5-HT2A agonist: 3; SR-BI uptake up: 14; SR-BI HDL uptake: -14

How did Nc1cc(=O)[nH]c(SCc2csc(-c3ccccc3)n2)n1 do in these assays?
MIN6 prolif: 0; m5-HT2A agonist: 19*; Calb FLC: 12; SR-BI uptake up: 39; SR-BI HDL uptake: -39; Ins promoter up: -0.17; MOR ag counter: -1; m5-HT2A ag conf: -3

Results for Cc1c(Cl)cccc1NC(=O)COC(=O)Cc1ccsc1 ?
MIN6 prolif: -2; m5-HT2A agonist: 16*; SR-BI uptake up: 0; SR-BI HDL uptake: 0; MOR ag counter: 0; m5-HT2A ag conf: 7

Results for O=C(NS(=O)(=O)c1ccc(Cl)cc1)c1ccccc1 ?
MIN6 prolif: -1; m5-HT2A agonist: 15*; Calb FLC: -6; SR-BI uptake up: 13; SR-BI HDL uptake: -13; Ins promoter up: 1.1; MOR ag counter: 0; m5-HT2A ag conf: 0

What do the screens show for `S=c1[nH]nc(-c2cccnc2)n1/N=C/C=C/c1ccccc1`?
MIN6 prolif: -2; m5-HT2A agonist: 16*; Calb FLC: 21; SR-BI uptake up: 0; SR-BI HDL uptake: 0; Ins promoter up: 0.99; MOR ag counter: -1; m5-HT2A ag conf: 0

How did Cc1ccc(S(=O)(=O)N2CCN(C(=O)COC(=O)/C=C/c3ccc(F)cc3)CC2)c(C)c1 do in these assays?
MIN6 prolif: -4; m5-HT2A agonist: -1; Calb FLC: 7; SR-BI uptake up: -21; SR-BI HDL uptake: 21

What do the screens show for `COc1cc(C2C(C#N)=C(N)N(c3cccnc3)C3=C2C(=O)CCC3)ccc1O` (stereo not given)?
MIN6 prolif: 1; m5-HT2A agonist: 13; Calb FLC: 22; SR-BI uptake up: 4; SR-BI HDL uptake: -4; Ins promoter up: -0.32

What do the screens show for `CN(C)/N=C1\C(=O)N(CN2CCN(c3ccccc3)CC2)c2ccccc21`?
MIN6 prolif: 0; m5-HT2A agonist: 22*; SR-BI uptake up: 28; SR-BI HDL uptake: -28; MOR ag counter: -1; m5-HT2A ag conf: 12

Results for Cc1ccc(NC(=O)CSc2nc3ccccc3c(=O)n2CCCN2CCCCC2)cc1C ?
MIN6 prolif: -6; m5-HT2A agonist: 16*; Calb FLC: inconclusive; SR-BI uptake up: -2; SR-BI HDL uptake: 2; Ins promoter up: -1.1; MOR ag counter: 0; m5-HT2A ag conf: 12

Results for Cc1cccc2sc(NNC(=O)C3=COCCO3)nc12 ?
MIN6 prolif: -2; m5-HT2A agonist: 17*; Calb FLC: -18; SR-BI uptake up: 13; SR-BI HDL uptake: -13; Ins promoter up: 1.4; MOR ag counter: 0; m5-HT2A ag conf: -1

Results for COc1ccc(CCNC(=O)COC(=O)Cc2c[nH]c3ccccc23)cc1OC ?
MIN6 prolif: -1; m5-HT2A agonist: 1; SR-BI uptake up: -17; SR-BI HDL uptake: 17

How did O=C(CCc1ccncc1)NC1CCCc2c1cnn2-c1ccc(F)cc1F (stereo not given) do in these assays?
MIN6 prolif: -1; m5-HT2A agonist: 16*; Calb FLC: 6; SR-BI uptake up: 6; SR-BI HDL uptake: -6; MOR ag counter: 0; m5-HT2A ag conf: -1

What do the screens show for `CN1C(=O)CC(N2CCN(c3ccc(Cl)c(Cl)c3)CC2)C1=O` (stereo not given)?
MIN6 prolif: 0; m5-HT2A agonist: 16*; Calb FLC: 6; SR-BI uptake up: 26; SR-BI HDL uptake: -26; Ins promoter up: 0.03; MOR ag counter: 0; m5-HT2A ag conf: 5

Results for Cc1ccc(-c2nnc(SCC(=O)N/N=C/c3ccc(C)s3)n2-c2ccc(C)cc2)cc1 ?
MIN6 prolif: 0; m5-HT2A agonist: 9; Calb FLC: -5; SR-BI uptake up: 0; SR-BI HDL uptake: 0; Ins promoter up: -0.64

High-throughput results deposited in PubChem BioAssay by several laboratories.
